Experimental data from different studies.
Compare with care: the assays were run in different laboratories.
Organism: Severe acute respiratory syndrome coronavirus 2

With CCN(CC)CCS(=O)(=O)[C@@H]1CCN2C(=O)c3coc(n3)CC(=O)C[C@H](O)/C=C(C)/C=C/CNC(=O)/C=C/[C@@H](C)[C@@H](C(C)C)OC(=O)[C@@H]12 the IC50 was over 2 µM (viral replication; inhibitor; Huh-7).
With Nc1nc(S)[nH]c(=S)c1C(=O)Nc1ccc(Cl)cc1 the IC50 was 289 µM (viral replication; Vero C1008; 72 h).
The IC50 of COc1cc2c(cc1OC)C(=O)C(CC1CCN(Cc3ccccc3)CC1)C2 (centres unmarked) is reported as 7.76 µM (viral replication; inhibitor; A549-ACE2).
The IC50 of CC(=O)OC[C@H]1O[C@@H](Sc2nc(N)c(C(=O)Nc3ccccc3)c(=S)[nH]2)[C@H](OC(C)=O)[C@@H](OC(C)=O)[C@@H]1OC(C)=O is reported as 126 µM (viral replication; Vero C1008; 72 h).
For Cc1cccc(C)c1OCC(=O)N[C@@H](Cc1ccccc1)[C@@H](O)C[C@H](Cc1ccccc1)NC(=O)[C@H](C(C)C)N1CCCNC1=O, the IC50 was 7.79 to 12 µM (viral replication; inhibitor; Vero C1008).
COCCCC/C(=N\OCCN)c1ccc(C(F)(F)F)cc1 has an IC50 of 2.09 µM (viral replication; inhibitor; A549-ACE2).
C[C@@H](O)[C@H]1C(=O)N2C(C(=O)O)=C(S[C@@H]3CN[C@H](C(=O)N(C)C)C3)[C@H](C)[C@H]12 gave an IC50 of over 2 µM (viral replication; inhibitor; Huh-7).
The IC50 of CC(C)(C)[C@@H]1NC(=O)O[C@@H]2CCC[C@H]2OC/C=C/C(F)(F)c2nc3ccccc3nc2O[C@@H]2C[C@@H](C(=O)N[C@]3(C(=O)NS(=O)(=O)C4(C)CC4)C[C@H]3C(F)F)N(C2)C1=O is reported as over 50 µM (viral replication; HEK-293T).
With CC(C)C(=O)OCC(=O)[C@@]12O[C@H](C3CCCCC3)O[C@@H]1C[C@H]1[C@@H]3CCC4=CC(=O)C=C[C@]4(C)[C@H]3[C@@H](O)C[C@@]12C the IC50 was 8 µM (viral replication; VeroE6/TMPRSS2).
For Cc1ccc(NC(=O)c2c(N)nc(S[C@@H]3O[C@H](CO)[C@H](O)[C@H](O)[C@H]3O)[nH]c2=S)cc1, the IC50 was 34 µM (viral replication; Vero C1008; 72 h).
For CC(C)(C)CC(C)(C)c1ccc(O)c(Cc2ccc(Cl)cc2Cl)c1, the IC50 was 3.26 µM (viral replication; inhibitor; Calu-3; 40 h).
For CCN(CC)CCOc1ccc2c(c1)C(=O)c1cc(OCCN(CC)CC)ccc1-2, the IC50 was 79.2 µM (viral replication; inhibitor; Vero; 24 h).
With COc1ccc2c(c1)[C@]13CCCC[C@@H]1[C@H](C2)N(C)CC3 the IC50 was 4.17 µM (viral replication; inhibitor; A549-ACE2).
COc1ccc(NC(=O)c2c(N)nc(S[C@@H]3O[C@H](COC(C)=O)[C@@H](OC(C)=O)[C@H](OC(C)=O)[C@H]3OC(C)=O)[nH]c2=S)cc1 has an IC50 of 169 µM (viral replication; Vero C1008; 72 h).
COc1cccc2c1C(=O)c1c(O)c3c(c(O)c1C2=O)C[C@@](O)(C(C)=O)C[C@@H]3O[C@H]1C[C@H](N)[C@H](O)[C@H](C)O1 has an IC50 of 1.23 µM (viral replication; inhibitor; Calu-3; 40 h).
With CCOP(=O)(OCC)N1C/C(=C\c2ccc(Br)cc2)C(=O)C2(C1)C(c1ccc(Br)cc1)CN(C)C21C(=O)Nc2ccccc21 (centres unmarked) the IC50 was 8.88 µM (viral replication; inhibitor; Vero C1008; 72 h).
For NC(=O)c1nc(F)c[nH]c1=O, the IC50 was over 100 µM (viral replication; inhibitor; Vero C1008).
With Fc1ccc([C@@H]2CCNC[C@H]2COc2ccc3c(c2)OCO3)cc1 the IC50 was 3.55 µM (viral replication; Vero C1008).
O=c1c(O[C@@H]2O[C@H](CO)[C@@H](O)[C@H](O)[C@H]2O)c(-c2ccc(O)c(O)c2)oc2cc(O)cc(O)c12 gave an IC50 of over 2 µM (viral replication; inhibitor; Huh-7).
COc1cc2c(cc1OC)CN(CCc1ccc(NC(=O)c3cccc4c(=O)c5cccc(OC)c5[nH]c34)cc1)CC2 gave an IC50 of 0.575 µM (viral replication; Vero C1008).
CC(C)N1CCN(c2ccc(OCC3COC(Cn4cncn4)(c4ccc(Cl)cc4Cl)O3)cc2)CC1 (centres unmarked) has an IC50 of 11.9 µM (viral replication; inhibitor; Vero C1008).
The IC50 of CCCCCCCCC=CCCCCCCCC(=O)NCCO is reported as over 2 µM (viral replication; inhibitor; Huh-7).
With CCN(CC)CCOc1ccc(C(O)(Cc2ccc(Cl)cc2)c2ccc(C)cc2)cc1 (centres unmarked) the IC50 was 0.363 µM (viral replication; inhibitor; A549-ACE2).
Nc1nc(S[C@@H]2O[C@H](CO)[C@@H](O)[C@H](O)[C@H]2O)[nH]c(=S)c1C(=O)Nc1ccc(Cl)cc1 has an IC50 of 45.3 µM (viral replication; Vero C1008; 72 h).
For O=C(Nc1ccc([N+](=O)[O-])cc1Cl)c1cc(Cl)ccc1O, the IC50 was 0.142 µM (viral replication; inhibitor; Huh-7).
CCCCc1oc2ccc(NS(C)(=O)=O)cc2c1C(=O)c1ccc(OCCCN(CCCC)CCCC)cc1 has an IC50 of 2.95 µM (viral replication; inhibitor; Calu-3; 40 h).
O=C1NCN(c2ccccc2)C12CCN(CCCC(c1ccc(F)cc1)c1ccc(F)cc1)CC2 gave an IC50 of 3.16 µM (viral replication; inhibitor; Vero C1008).
CCN(C)C(=O)Oc1cccc([C@H](C)N(C)C)c1 has an IC50 of over 2 µM (viral replication; inhibitor; Huh-7).
For CCN(CCO)CCCC(C)Nc1ccnc2cc(Cl)ccc12 (centres unmarked), the IC50 was 9.21 µM (viral replication; inhibitor; Vero C1008).
The IC50 of CCN(CC)CCO[C@H]1CC[C@@]2(C)C(=CC[C@@H]3[C@@H]2CC[C@]2(C)C(=O)CC[C@@H]32)C1 is reported as 2.4 µM (viral replication; Vero C1008).
CC(C)CCCCCCCCC[C@@H]1CC(=O)N[C@@H](CCC(=O)O)C(=O)N[C@@H](CC(C)C)C(=O)N[C@H](CC(C)C)C(=O)N[C@@H](C(C)C)C(=O)N[C@@H](CC(=O)O)C(=O)N[C@H](CC(C)C)C(=O)N[C@@H](CC(C)C)C(=O)O1 gave an IC50 of over 0.4 µg/mL (viral replication; inhibitor; Vero; 24 h).
C=C1C(=O)[C@@]23[C@H](O)C[C@@H]4C(C)(C)C(=O)CC[C@@]4(C)[C@@H]2CC[C@@H]1[C@H]3O gave an IC50 of 2.9 µM (viral replication; inhibitor; Calu-3; 40 h).
With CC(C)(C)OC(=O)N[C@H]1CCCCC/C=C\[C@@H]2C[C@@]2(C(=O)NS(=O)(=O)C2CC2)NC(=O)[C@@H]2C[C@@H](OC(=O)N3Cc4cccc(F)c4C3)CN2C1=O the IC50 was over 50 µM (viral replication; HEK-293T).
The IC50 of CC(Nc1nc(N2CCNCC2)nc2ccccc12)c1ccccc1N (centres unmarked) is reported as 35.5 µM (viral entry; inhibitor; pseudovirus).
Nc1nc(S[C@@H]2O[C@H](CO)[C@@H](O)[C@H](O)[C@H]2O)[nH]c(=S)c1C(=O)Nc1ccccc1 gave an IC50 of 47.8 µM (viral replication; Vero C1008; 72 h).
With CCC(CC)COC(=O)[C@H](C)N[P@](=O)(OC[C@H]1O[C@@](C#N)(c2ccc3c(N)ncnn23)[C@H](O)[C@@H]1O)Oc1ccccc1 the IC50 was 0.389 µM (viral replication; inhibitor; Calu-3; 40 h).
With CC(CN1c2ccccc2Sc2ccccc21)N(C)C (centres unmarked) the IC50 was 0.575 µM (viral replication; inhibitor; A549-ACE2).
For CC(C)[N+]1(C)[C@@H]2CC[C@H]1C[C@@H](OC(=O)C(CO)c1ccccc1)C2 (some centres unmarked), the IC50 was 0.056 µM (viral replication; inhibitor; Huh-7).
With CCSc1ccc2c(c1)N(CCCN1CCN(C)CC1)c1ccccc1S2 the IC50 was 7.09 µM (viral replication; inhibitor; Vero C1008).
CCCCCOc1ccc(-c2ccc(-c3ccc(C(=O)N[C@H]4C[C@@H](O)[C@@H](O)NC(=O)[C@@H]5[C@@H](O)[C@@H](C)CN5C(=O)[C@H]([C@@H](C)O)NC(=O)[C@H]([C@H](O)[C@@H](O)c5ccc(O)cc5)NC(=O)[C@@H]5C[C@@H](O)CN5C(=O)[C@H]([C@@H](C)O)NC4=O)cc3)cc2)cc1 gave an IC50 of 5.4 µg/mL (viral replication; inhibitor; Vero; 24 h).
With COc1cc(Nc2c(C#N)cnc3cc(OCCCN4CCN(C)CC4)c(OC)cc23)c(Cl)cc1Cl the IC50 was 0.02 µM (viral replication; inhibitor; Huh-7).
CCOP(=O)(OCC)N1C/C(=C\c2ccccc2)C(=O)C2(C1)C(c1ccccc1)CN(C)C21C(=O)Nc2ccc(Cl)cc21 (centres unmarked) has an IC50 of 10.4 µM (viral replication; inhibitor; Vero C1008; 72 h).
For CC[C@H](C)C[C@H](C)CCCCCCCCC(=O)N[C@H]1C[C@@H](O)[C@@H](NCCN)NC(=O)[C@@H]2[C@@H](O)CCN2C(=O)[C@H]([C@H](O)CCN)NC(=O)[C@H]([C@H](O)[C@@H](O)c2ccc(O)cc2)NC(=O)[C@@H]2C[C@@H](O)CN2C(=O)[C@H]([C@@H](C)O)NC1=O, the IC50 was over 200 µg/mL (viral replication; inhibitor; Vero; 24 h).
C[C@@H]1O[C@@H](O[C@H]2C[C@@H](O)[C@]3(CO)[C@H]4[C@H](O)C[C@]5(C)[C@@H](C6=CC(=O)OC6)CC[C@]5(O)[C@@H]4CC[C@]3(O)C2)[C@H](O)[C@H](O)[C@H]1O has an IC50 of 0.03 µM (viral replication; inhibitor; Vero C1008).
For CCN(CC)CCCC(C)Nc1ccnc2cc(Cl)ccc12 (centres unmarked), the IC50 was 1.38 µM (viral replication; inhibitor; Vero C1008).
For CCCCc1oc2ccc(NS(C)(=O)=O)cc2c1C(=O)c1ccc(OCCCN(CCCC)CCCC)cc1, the IC50 was 1.5 µM (viral replication; inhibitor; Vero C1008).
CCC(CC)COC(=O)[C@H](C)N[P@](=O)(OC[C@H]1O[C@@](C#N)(c2ccc3c(N)ncnn23)[C@H](O)[C@@H]1O)Oc1ccccc1 has an IC50 of 0.19 µM (plaque formation; inhibitor; Vero C1008).
